Experimental findings from publication PMC5110367 (Nature chemical biology, 2016) are described below.

For one experiment, the target named is T1, PPARγ (Mus musculus, UniProt P37238).
T1 sequence (P37238 1-505): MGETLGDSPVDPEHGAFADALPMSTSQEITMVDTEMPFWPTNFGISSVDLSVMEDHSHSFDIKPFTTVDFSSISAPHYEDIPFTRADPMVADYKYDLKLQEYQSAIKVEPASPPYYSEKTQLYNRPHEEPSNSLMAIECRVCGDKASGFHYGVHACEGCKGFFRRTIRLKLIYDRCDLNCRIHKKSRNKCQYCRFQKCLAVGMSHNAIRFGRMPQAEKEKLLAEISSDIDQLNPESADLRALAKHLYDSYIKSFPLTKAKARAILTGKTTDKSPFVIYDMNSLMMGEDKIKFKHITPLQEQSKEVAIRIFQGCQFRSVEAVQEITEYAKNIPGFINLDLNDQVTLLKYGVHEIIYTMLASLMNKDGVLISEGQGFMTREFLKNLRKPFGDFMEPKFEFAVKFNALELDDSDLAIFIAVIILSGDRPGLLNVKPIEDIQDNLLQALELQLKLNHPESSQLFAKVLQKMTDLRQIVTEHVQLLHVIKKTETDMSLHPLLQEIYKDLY
Put plainly: GW9662 against rosiglitazone-stimulated PPRE-luciferase in Pparb-null astrocytes. The class given is cell-based. Particulars: GW9662 30 min before rosiglitazone.

Experiment [1] deals with PPRE-driven luciferase activity. Description: PPRE-luciferase assay in Ppara-null astrocytes transduced with empty vector. It counts as cell-based, mouse. Particulars: 4 h. The method in brief:
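Ppara-null astrocytes came from mixed glial cultures of 7-d-old pups. They were transduced 48 h with empty-vector lentivirions and transfected with tk-PPREx3-Luc reporter. After 24 h they were treated with different doses of test compound for 4 h, then luciferase activity was read. Values are mean ± SD of three independent experiments.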

Another experiment deals with T2, FL-Ppara (Mus musculus, UniProt P23204).
T2 sequence (P23204 1-468): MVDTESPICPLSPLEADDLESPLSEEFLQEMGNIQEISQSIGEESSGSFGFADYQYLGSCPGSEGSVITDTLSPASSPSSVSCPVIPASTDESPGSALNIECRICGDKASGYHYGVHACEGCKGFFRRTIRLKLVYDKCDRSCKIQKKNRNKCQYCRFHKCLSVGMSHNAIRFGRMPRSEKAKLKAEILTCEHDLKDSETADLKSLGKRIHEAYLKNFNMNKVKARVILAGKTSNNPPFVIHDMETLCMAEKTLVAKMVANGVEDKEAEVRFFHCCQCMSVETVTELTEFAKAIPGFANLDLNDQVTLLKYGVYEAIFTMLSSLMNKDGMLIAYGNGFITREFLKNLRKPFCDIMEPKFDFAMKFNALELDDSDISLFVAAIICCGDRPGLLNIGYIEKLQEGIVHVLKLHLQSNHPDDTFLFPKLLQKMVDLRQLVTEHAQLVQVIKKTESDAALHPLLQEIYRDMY
The class given is cell-based.

The target in another experiment is T3, Y314D-Ppara (Mus musculus, UniProt P23204, Y314D).
T3 sequence (P23204 1-468 Y314D): T2 sequence (P23204 1-468) with Y314D
It counts as cell-based.

The target in the next experiment is T4, Y464D-Ppara (Mus musculus, UniProt P23204, Y464D).
T4 sequence (P23204 1-468 Y464D): T2 sequence (P23204 1-468) with Y464D
It counts as cell-based.

For a further experiment, the target named is T5, Y314D/Y464D-Ppara (Mus musculus, UniProt P23204, Y314D/Y464D).
T5 sequence (P23204 1-468 Y314D/Y464D): T2 sequence (P23204 1-468) with Y314D, Y464D
The class given is cell-based.

Experiment [2] relates to Ppara-null hippocampal neurons. Put plainly: Dendritic spine density. Particulars: Ppara-null neurons transduced with lenti-FL-Ppara or lenti-Y464D-Ppara. It counts as cell-based, mouse. The method in brief: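 Ppara-null hippocampal neurons were taken from E18 fetuses and treated with 10 μM AraC to remove glia. They were differentiated 9–10 days, then transduced 48 h with lentivirions carrying GFP (vector), FL-Ppara or Y464D-Ppara. Neurons then received vehicle (DMSO) or test compound for 24 h. They were stained with Dylight-554-phalloidin, and spine density was scored by fluorescence microscopy.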

Residue numbers refer to the chain shown, from its start. Where two headings read alike, the source gives them in different places.

Turning to `O=C(Nc1ccccc1)c1cc([N+](=O)[O-])ccc1Cl` [GW9662], the “effect on rosiglitazone-mediated PPRE-luciferase activity” value on PPARγ was “Inhibition of rosiglitazone-mediated increase in PPRE-luciferase activity”.
With `Cc1cccc(Nc2cc(Cl)nc(SCC(=O)O)n2)c1C` [WY14643, reference compound], in experiment [1], the PPRE-driven luciferase activity entry is listed as “unable to induce PPRE-luciferase activity”. Moreover, the PPRE-luciferase reporter activity result on FL-Ppara is reported as “markedly induced PPRE-luciferase activity”. Moreover, the PPRE-luciferase activity result on Y314D-Ppara, at Y464D-Ppara and at Y314D/Y464D-Ppara was “no luciferase activity” each time. Further, in experiment [2], the “density of dendritic spines” value is listed as “stimulated the density of spines only when Ppara-null neurons were transduced with lenti-FL-Ppara, but not lenti-Y464D-Ppara”.
`CCOC(=O)C(C)(C)Oc1ccc(Cl)cc1` [clofibrate, reference compound]: the PPRE-driven luciferase activity result in experiment [1] is listed as “unable to induce PPRE-luciferase activity”. Further, the PPRE-luciferase reporter activity result on FL-Ppara (Ppara-null astrocytes transduced with lenti-FL-Ppara, 4 h) is listed as “markedly induced PPRE-luciferase activity”. In addition, the PPRE-luciferase activity result on Y314D-Ppara (Ppara-null astrocytes transduced with lenti-Y314D-Ppara, 4 h) is given as “no luciferase activity”; at Y464D-Ppara (Ppara-null astrocytes transduced with lenti-Y464D-Ppara, 4 h), “no luciferase activity”; on Y314D/Y464D-Ppara (Ppara-null astrocytes transduced with lenti-Y314D/Y464D-Ppara, 4 h) it was “no luciferase activity”.
For the compound `CC(C)OC(=O)C(C)(C)Oc1ccc(C(=O)c2ccc(Cl)cc2)cc1` [fenofibrate], the PPRE-driven luciferase activity result in experiment [1] is given as “unable to induce PPRE-luciferase activity”.
